# Rce1 inhib = yeast Rce1p protease inhibitors, primary screen, biochemical, fluorescence, cell-free homogeneous. yeast membranes, quenched prenylated peptide cleavage fluorescence. calls only. 290,000 tested, 0.27% active;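 active means fall in fluorescence gain of 50% or more versus controls, with final raw signal at or below 3038400; inconclusive means same 50% fall but final raw signal above 3038400; inactive means fall in fluorescence gain under 50%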
# Target sequence (Q03530 whole entry, looked up): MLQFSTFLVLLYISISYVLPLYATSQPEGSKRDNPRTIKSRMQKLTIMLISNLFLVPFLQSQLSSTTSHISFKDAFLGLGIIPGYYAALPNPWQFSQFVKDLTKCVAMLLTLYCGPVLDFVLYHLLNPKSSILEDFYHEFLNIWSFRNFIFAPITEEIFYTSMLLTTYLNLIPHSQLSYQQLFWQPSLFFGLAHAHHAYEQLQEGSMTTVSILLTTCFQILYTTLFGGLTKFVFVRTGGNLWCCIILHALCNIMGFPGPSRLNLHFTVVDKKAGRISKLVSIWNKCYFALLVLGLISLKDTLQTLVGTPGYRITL
# T cell HTS = modulators of CD8 T cell-vesicle binding, primary screen, mouse 2C CD8+ T cells, flow cytometry; 2C CD8+ T cell-vesicle binding; active compounds read low; response (vesicle binding), % at 7 µM; 330,000 tested, 0.068% active;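 active means response, share of CD8 T cells binding vesicles, and their 90th percentile fluorescence all below set limits, cut at about 80% in these data, passing the limit was not always enough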;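 further: values below 100% mean blocked vesicle binding to the CD8+ T cells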
#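 Assay system: 2C TCR transgenic mouse naive CD8+ T cells, MACS-purified | Read-out: CD8+ gate FL2 mean fluorescence as % of same-row positive control | Signal: High-throughput flow cytometry with anti-B7-1 and anti-CD8 staining | Timing: Binding step 1.5 h, 37 °C, antibody labelling 20 min, ice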
# SKN-1 inh = suppressors of acrylamide-induced Pgst-4::GFP reporter in worms, primary screen, SKN-1 inhibitor project, whole organism, uHTS, GFP/RFP fluorescence ratio, strain VP596. C. elegans VP596 Pgst-4::GFP/RFP ratio, 24 h. 360,000 tested, 0.49% active. inhibition, % at 21.8 µM. AID 624304, 2012;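 active means interference check ratio from 0.5 to 1.5 plus GFP to RFP signal ratio inhibition reaching or exceeding a fixed threshold, cut at about 30% in these data, passing the limit was not always enough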
# Rin1 Abl inh = inhibitors of Rin1-Abl protein binding, primary screen, biochemical, TR-FRET; inhibition, % at 7.35 µM; 360,000 tested, 0.4% active; AID 588664, 2011; in the data active means inhibition above about 5%, passing the limit was not always enough
# GRK2 inh = compounds blocking aptamer binding on GRK2 – biochemical, human GRK2, bead flow cytometry, HTS, primary screen. Beta-adrenergic receptor kinase 1 (Homo sapiens), P25098. FAM-aptamer displacement from GRK2. inhibition of aptamer binding, % at 10 µM. 330,000 tested, 0.59% active. AID 488847, 2010;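 active means inhibition of aptamer binding above 40%, roughly 3 SD of noise, on plates passing a quality check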;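 further: median bead fluorescence of bound FAM aptamer so fluorescent compounds give negative values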
# Myeloid diff 2 = induction of myeloid progenitor differentiation, primary screen, cell-based, flow cytometry, MLPCN library; ER-HoxA9 myeloid progenitors, lysozyme-GFP differentiation; AID 624256, 2012; calls only at 10 µM; 360,000 tested, 1% active;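 active means normalized GFP-positive differentiation at or above the plate's own cutoff, the solvent-only control mean plus 3 SD; inconclusive means no clear call, values can overlap the other calls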;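 further: cells exposed to compound for four days before flow analysis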
# Myeloid diff = inducers of myeloid progenitor differentiation, confirmation, cell-based, GFP/Mac1 flow cytometry, cherry pick 01. ER-HoxA9 myeloid progenitors, GFP/Mac1 double-positive flow. AID 651706, 2012. 2,300 tested, 2% active. shares compounds with Myeloid diff 2. calls only;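 active means share of green or green-and-red cells above 9 and 9% in run 1 or 4 and 3% in run 2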
# GFP autofluor = counter-screen for myeloid differentiation promoters: compound fluorescence; shares compounds with Myeloid diff 2; ER-HoxA9 myeloid progenitors, no estrogen, GFP autofluorescence flow cytometry; vehicle wells 0%, positive control 100%; fluorescence response, % (concentration not given with the values); 2,300 tested, 7.4% active; AID 651707;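 active means over 5% cells positive for green fluorescent reporter, or over 2% positive for both it and APC stain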
# Hits are given with their value; – = inactive; ? = inconclusive; · = no result given; + = active, no number. This is a sample that favours compounds with a hit; in the whole collection about 2.6% have one here.
SMILES,Rce1 inhib,T cell HTS,SKN-1 inh,Rin1 Abl inh,GRK2 inh,Myeloid diff 2,Myeloid diff,GFP autofluor
CC(=O)N/N=C/c1cc(C(C)(C)C)cc(/C=N/NC(C)=O)c1O,–,–,–,–,–,+,–,–
O=C(Nc1ccncc1)c1ccc(Cl)c(S(=O)(=O)N2CCc3ccccc32)c1,–,–,–,–,–,–,–,–
CN(C(=O)COC(=O)c1ccc(=O)n(Cc2ccccc2)n1)C1CCS(=O)(=O)C1 (centres undefined),–,–,–,–,–,–,·,·
CCCN1CCc2c(sc(NC(=O)CCS(=O)(=O)c3ccccc3)c2C(N)=O)C1,–,–,–,–,–,–,·,·
c1coc(C2Nc3ccccc3-c3nc4ccccc4n32)c1 (centres undefined),?,–,–,–,–,–,–,–
CC12CS(=O)(=O)CC1SC(=S)N2c1ccccn1 (centres undefined),–,–,–,–,–,+,–,–
CCc1ccc(N2C(=O)CN(Cc3ccc(OC)c(OC)c3)C2=S)cc1,–,–,–,–,–,+,–,–
O=C(CCc1nc2ccccc2c(=O)[nH]1)N1CCCc2ccccc21,·,–,–,–,–,+,–,–
CCC(=O)Nc1ccc2oc(-c3cccnc3)nc2c1,–,–,–,–,–,–,·,·
Cc1nn(C)c(C)c1NC(=O)CSc1nnc(C)n1-c1ccccc1,–,–,–,–,–,+,–,–
O=C(NCCN1CCOCC1)N1CCOCC1,–,–,–,–,–,–,–,–
O=C(NC1CCCCC1)C(c1ccccc1)n1c(=O)c(-c2cc3ccccc3[nH]2)nc2ccccc21 (centres undefined),·,·,–,·,·,–,·,·
CCC(C(=O)OCC(=O)Nc1ccc2[nH]c(=O)[nH]c2c1)c1ccccc1 (centres undefined),–,–,–,–,–,–,·,·
Cn1c(N)nc2nc[nH]c2c1=S,·,·,–,–,·,–,–,–
COc1ccc2c(c1OC)C(=O)N(c1ccc3c(c1)CCC3)C2=O,–,–,–,–,–,–,–,–
CCc1ccc(OCC(=O)O/N=C(\N)c2ccncc2)c(Br)c1,–,–,–,–,–,–,·,·
COc1ccc(OC)c2sc(N3CCN(C(=O)c4ccc5ncsc5c4)CC3)nc12,–,–,–,–,–,–,·,·
CN(C(=O)C(C)(C)C)[C@H]1C[C@H]2c3[nH]c4ccccc4c3CCN2C(=O)[C@H]1CO,·,·,–,–,·,–,–,–
O=C(N/N=C/c1cccc(O)c1)c1ccc(COc2cccc3cccnc23)cc1,–,–,–,–,–,+,–,–
CC1CCCCN1C(=O)c1ccc(C(=O)N2CCCCC2C)cc1 (centres undefined),–,–,–,–,–,–,–,–
CCC/C=C1/CCCOC(C(=O)NCc2ccc(C)o2)(C(F)(F)F)C1 (centres undefined),·,–,–,–,–,+,–,–
CC1CCCN(C(=O)CSc2ncccn2)C1 (centres undefined),–,–,–,–,–,–,·,·
O=C(NCCc1ccccc1)c1ccccc1NS(=O)(=O)N1CCCC1,–,–,–,–,–,–,–,–
c1ccc(CCNc2ncnc3ccccc23)cc1,–,–,–,–,–,–,·,·
CCOC(=O)CC(=O)CSc1nc(C)cc(-c2cccnc2)c1C#N,–,–,–,–,–,–,–,–
SMILES,Rce1 inhib,T cell HTS,SKN-1 inh,Rin1 Abl inh,GRK2 inh,Myeloid diff 2,Myeloid diff,GFP autofluor
CCOC(=O)/C(=N\Nc1ccc(C(C)=O)cc1)c1csc(Nc2ccccc2)n1,–,–,–,–,–,+,–,–
COc1ccccc1NS(=O)(=O)c1cc(NC(=O)c2cccs2)ccc1N1CCCCC1,–,–,–,–,–,+,–,–
C=CCn1c(SCC(=O)Nc2cccc(S(N)(=O)=O)c2)nnc1C1CCCCC1,·,–,–,–,–,–,·,·
CCC(C)(C)n1nnnc1C(c1cccs1)N1CCc2ccccc21 (centres undefined),–,–,–,–,–,–,·,·
CC1(C)CC(=O)C2=C(C1)N(Cc1ccco1)C(=O)C2(NC(=O)C1CCCCC1)C(F)(F)F (centres undefined),–,–,–,–,–,–,–,–
Cc1cc2n(n1)C(c1ccc3c(c1)OCO3)Nc1c(C)cccc1-2 (centres undefined),–,–,–,–,–,–,·,·
O=C1CSC(=Nc2ccc(F)cc2)N1,–,–,–,–,–,+,–,–
Cc1cc(=O)c2c([nH]1)c(C)cc1[nH]c(C)c(C)c12,·,–,–,–,–,–,–,–
NC(=S)NN=C(c1ccc(Br)cc1)C1CC1,·,·,–,–,·,–,·,·
C=CCNc1nc2ccccc2nc1NS(=O)(=O)c1cccc(C)c1,–,–,–,–,–,–,·,·
FC(F)(F)c1ccccc1CN1CCCC(N2CCN(c3ccccc3)CC2)C1 (centres undefined),–,–,–,–,–,–,–,10.2
CCCCn1c(SCC(=O)N2CCC(C)CC2)nc2cc(S(N)(=O)=O)ccc21,–,–,–,–,–,+,–,–
C/C(=C1/SC(N2CCCC2)=NC1=O)c1ccc(Br)cc1,–,–,–,–,–,+,+,–
CCCCNC1=CC(=O)C(NCCCC)=CC1=O,·,·,–,–,·,–,·,·
COc1cccc(-c2nn(C)c3sc(C(=O)NCCCN(C)Cc4ccccc4)cc23)c1,–,–,–,–,–,–,·,·
C[C@@H]1CN([C@H](C)CO)C(=O)c2c(c3ccccc3n2C)-c2ccccc2CO[C@H]1CN(C)Cc1ccccc1,·,·,–,–,·,–,·,·
CCCC(=O)NCCc1cc2cc(C)c(C)cc2[nH]c1=O,–,·,–,–,·,–,·,·
COc1ccc(CCNC(=O)c2ccc3c(c2)OCCO3)cc1,–,–,–,–,–,–,·,·
COc1ccc(-c2nn(-c3ccccc3)cc2/C=C2/SC(=S)N(CCC(=O)O)C2=O)cc1,–,–,–,–,–,–,·,·
O=C(O)C1CCCCC1C(=O)Nc1cccc(C(=O)N2CCCCC2)c1 (centres undefined),–,–,–,–,–,+,–,–
CN(C)c1cccc(-c2cc(Nc3ccc(C(C)(C)C)cc3)ncn2)c1,·,·,–,–,·,–,·,·
O=C1COc2ccc(C(=O)NCc3ccco3)cc2N1,–,–,–,–,–,–,–,–
